Experimental data taken from ChEMBL document CHEMBL4325893, “Synthesis and antibacterial profiles of targeted triclosan derivatives” (2019).
≈ marks a conversion by molar mass, not a printed value.

What was measured:
[1] = system: Staphylococcus epidermidis; test: Antibacterial activity against Staphylococcus epidermidis 155 after 18 hrs; assay type: functional; details: Staphylococcus epidermidis, 155, 18 h
Procedure, shortened: (§1)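 Broth microdilution in Nutrient Broth No. 2; stocks in ethanol diluted to 0.01–128 µg/ml (triclosan) or 0.25–256 µg/ml (glycosides). Overnight 37 °C NB2 cultures diluted 1 in 10^4 in saline and added to the dilutions. Incubation at 37 °C with agitation, OD read every 15 min; MIC is the lowest concentration preventing any OD rise after 18 h.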

[2] = system: Staphylococcus epidermidis; test: Antibacterial activity against Staphylococcus epidermidis ATCC 14990 after 18 hrs; assay type: functional; details: ATCC 14990, 18 h; procedure, shortened: as §1
Escherichia coli [3] = test: Antibacterial activity against Escherichia coli ATCC 8739 after 18 hrs; assay type: functional; details: ATCC 8739, 18 h; procedure, shortened: as §1
Proteus vulgaris = test: Antibacterial activity against Proteus vulgaris OCC 195 after 18 hrs; assay type: functional; details: OCC 195, 18 h; procedure, shortened: as §1
[4] = Antibacterial activity against Enterobacter cloacae ATCC 13047 after 18 hrs; assay type: functional, Enterobacter cloacae subsp. cloacae; details: ATCC 13047, 18 h; procedure, shortened: as §1
[5] = system: Staphylococcus saprophyticus; test: Antibacterial activity against Staphylococcus saprophyticus ATCC 15305 after 18 hrs; assay type: functional; details: ATCC 15305, 18 h
Procedure, shortened: (§2)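 Broth microdilution in Nutrient Broth No. 2. Ethanol stocks were diluted in broth to 0.01–128 µg/ml for triclosan and 0.25–256 µg/ml for glycosides. Overnight 37°C NB2 cultures were diluted 1 in 10^4 in saline and added to the wells. Plates were incubated at 37°C with OD read every 15 min after agitation. MIC was the lowest concentration giving no OD increase at 18 h.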

[6] = Antibacterial activity against Salmonella enterica subspecies enterica serotype Virchow NCTC 5742 after 18 hrs; assay type: functional, Salmonella enterica subsp. enterica serovar Virchow; details: NCTC 5742, 18 h; procedure, shortened: as §1
Streptococcus viridans = test: Antibacterial activity against Streptococcus viridans OCC 234 after 18 hrs; assay type: functional; details: OCC 234, 18 h; procedure, shortened: as §2
Streptococcus pneumoniae = test: Antibacterial activity against Streptococcus pneumoniae ATCC 49619 after 18 hrs; assay type: functional; details: ATCC 49619, 18 h; procedure, shortened: as §2
Escherichia coli [7] = test: Antibacterial activity against Escherichia coli ATCC 10536 after 18 hrs; assay type: functional; details: ATCC 10536, 18 h; procedure, shortened: as §1
Klebsiella aerogenes = test: Antibacterial activity against Klebsiella aerogenes NCTC 8167 after 18 hrs; assay type: functional; details: NCTC 8167, 18 h; procedure, shortened: as §1
Bacillus subtilis = test: Antibacterial activity against Bacillus subtilis NCTC 10073 after 18 hrs; assay type: functional; details: NCTC 10073, 18 h; procedure, shortened: as §1
[8] = Antibacterial activity against Salmonella enterica subspecies enterica serotype Arizonae OCC 706 after 18 hrs; assay type: functional, Salmonella enterica subsp. enterica serovar Arizonae; details: OCC 706, 18 h; procedure, shortened: as §1
Serratia marcescens = test: Antibacterial activity against Serratia marcescens OCC 217 after 18 hrs; assay type: functional; details: OCC 217, 18 h; procedure, shortened: as §1
Salmonella enteritidis = test: Antibacterial activity against Salmonella enterica subspecies enterica serotype Enteritidis 13076 after 18 hrs; assay type: functional, Salmonella enterica subsp. enterica serovar Enteritidis; details: Salmonella enterica, 13076, 18 h; procedure, shortened: as §1
Citrobacter freundii = test: Antibacterial activity against Citrobacter freundii OCC 851 after 18 hrs; assay type: functional; details: OCC 851, 18 h; procedure, shortened: as §1
Klebsiella pneumoniae = test: Antibacterial activity against Klebsiella pneumoniae ATCC 13883 after 18 hrs; assay type: functional; details: ATCC 13883, 18 h; procedure, shortened: as §1
Hafnia alvei = test: Antibacterial activity against Hafnia alvei 13337 after 18 hrs; assay type: functional; details: Hafnia alvei, 13337, 18 h; procedure, shortened: as §1
[9] = Antibacterial activity against Salmonella enterica subspecies enterica serotype Pullorum OCC 273 after 18 hrs; assay type: functional, Salmonella enterica subsp. enterica serovar Pullorum; details: OCC 273, 18 h; procedure, shortened: as §1
Staphylococcus aureus [10] = test: Antibacterial activity against Staphylococcus aureus OCC 104 after 18 hrs; assay type: functional; details: OCC 104, 18 h; procedure, shortened: as §1
Staphylococcus aureus [11] = test: Antibacterial activity against Staphylococcus aureus ATCC 9144 after 18 hrs; assay type: functional; details: ATCC 9144, 18 h; procedure, shortened: as §1
Pseudomonas aeruginosa = test: Antibacterial activity against Pseudomonas aeruginosa ATCC 27853 after 18 hrs; assay type: functional; details: ATCC 27853, 18 h; procedure, shortened: as §1
[12] = Antibacterial activity against Salmonella enterica subspecies enterica serotype Infantis OCC 2133 after 18 hrs; assay type: functional, Salmonella enterica subsp. enterica serovar Infantis; details: OCC 2133, 18 h; procedure, shortened: as §1
Cronobacter sakazakii = test: Antibacterial activity against Cronobacter sakazakii 29544 after 18 hrs; assay type: functional; details: Cronobacter sakazakii, 29544, 18 h; procedure, shortened: as §1
[13] = system: Staphylococcus epidermidis; test: Antibacterial activity against Staphylococcus epidermidis ATCC 12228 after 18 hrs; assay type: functional; details: ATCC 12228, 18 h; procedure, shortened: as §1
[14] = Antibacterial activity against Salmonella enterica subspecies enterica serotype Indiana OCC 597 after 18 hrs; assay type: functional, Salmonella enterica subsp. enterica serovar Indiana; details: OCC 597, 18 h; procedure, shortened: as §1
[15] = Antibacterial activity against Salmonella enterica subspecies enterica serotype Nottingham NCTC 7832 after 18 hrs; assay type: functional, Salmonella enterica subsp. enterica serovar Nottingham; details: NCTC 7832, 18 h; procedure, shortened: as §1
Escherichia coli [16] = test: Antibacterial activity against Escherichia coli OCC 122 after 18 hrs; assay type: functional; details: OCC 122, 18 h; procedure, shortened: as §1

Question: With `OC[C@H]1O[C@@H](Oc2cc(Cl)ccc2Oc2ccc(Cl)cc2Cl)[C@H](O)[C@@H](O)[C@H]1O` as the compound, how does the MIC [1] read?
Answer: 0.5 mg/L (≈ 1.11 µM)

Question: And the MIC [2]?
Answer: 0.5 mg/L (≈ 1.11 µM)

Question: And the MIC (Escherichia coli [3])?
Answer: 0.5 to 32 mg/L (≈ 1.11 to 70.8 µM)

Question: What about the MIC (Proteus vulgaris) of the same compound?
Answer: 8 mg/L (≈ 17.7 µM)

Question: What about the MIC [4] of the same compound?
Answer: 0.5 mg/L (≈ 1.11 µM)

Question: And the MIC [5]?
Answer: 8 mg/L (≈ 17.7 µM)

Question: What about the MIC [6] of the same compound?
Answer: 2 to 16 mg/L (≈ 4.43 to 35.4 µM)

Question: What about the MIC (Streptococcus viridans) of the same compound?
Answer: 256 mg/L (≈ 567 µM)

Question: And the MIC (Streptococcus pneumoniae)?
Answer: 128 mg/L (≈ 283 µM)

Question: And the MIC (Escherichia coli [7])?
Answer: 0.5 to 32 mg/L (≈ 1.11 to 70.8 µM)

Question: What about the MIC (Klebsiella aerogenes) of the same compound?
Answer: 4 mg/L (≈ 8.86 µM)

Question: What about the MIC (Bacillus subtilis) of the same compound?
Answer: 32 mg/L (≈ 70.8 µM)

Question: And the MIC [8]?
Answer: 2 to 16 mg/L (≈ 4.43 to 35.4 µM)

Question: What about the MIC (Serratia marcescens) of the same compound?
Answer: > 256 mg/L

Question: And the MIC (Salmonella enteritidis)?
Answer: 2 to 16 mg/L (≈ 4.43 to 35.4 µM)

Question: And the MIC (Citrobacter freundii)?
Answer: 8 mg/L (≈ 17.7 µM)

Question: And the MIC (Klebsiella pneumoniae)?
Answer: 0.5 mg/L (≈ 1.11 µM)

Question: And the MIC (Hafnia alvei)?
Answer: 0.5 mg/L (≈ 1.11 µM)

Question: And the MIC [9]?
Answer: 2 to 16 mg/L (≈ 4.43 to 35.4 µM)

Question: And the MIC (Staphylococcus aureus [10])?
Answer: 0.5 mg/L (≈ 1.11 µM)

Question: What about the MIC (Staphylococcus aureus [11]) of the same compound?
Answer: 0.5 mg/L (≈ 1.11 µM)

Question: And the MIC (Pseudomonas aeruginosa)?
Answer: > 256 mg/L

Question: What about the MIC [12] of the same compound?
Answer: 2 to 16 mg/L (≈ 4.43 to 35.4 µM)

Question: What about the MIC (Cronobacter sakazakii) of the same compound?
Answer: 8 mg/L (≈ 17.7 µM)

Question: And the MIC [13]?
Answer: 0.5 mg/L (≈ 1.11 µM)

Question: And the MIC [14]?
Answer: 2 to 16 mg/L (≈ 4.43 to 35.4 µM)

Question: What about the MIC [15] of the same compound?
Answer: 2 to 16 mg/L (≈ 4.43 to 35.4 µM)

Question: What about the MIC (Escherichia coli [16]) of the same compound?
Answer: 0.5 to 32 mg/L (≈ 1.11 to 70.8 µM)
